# From ChEMBL document CHEMBL1145214, “Synthesis, structure-activity relationships at the GABA(A) receptor in rat brain, and differential electrophysiological profile at the recombinant human GABA(A) receptor of a series of substituted 1,2-diphenylimidazoles” (J Med Chem, 2005)
# pEC50: −log10 of the molar value.
# How the values were obtained:
# [1] = biological target: T1, GABA A receptor alpha-2/beta-2/gamma-2 (Homo sapiens, UniProt P18507+P47869+P47870); assay: Effective concentration against GABA-evoked chloride currents mediated by human Gamma-aminobutyric acid GABA-A receptor alpha2-beta2-gamma2L expressed in Xenopus oocytes; type: cell-based, Oocyte
# T1 sequence (P47870 whole entry): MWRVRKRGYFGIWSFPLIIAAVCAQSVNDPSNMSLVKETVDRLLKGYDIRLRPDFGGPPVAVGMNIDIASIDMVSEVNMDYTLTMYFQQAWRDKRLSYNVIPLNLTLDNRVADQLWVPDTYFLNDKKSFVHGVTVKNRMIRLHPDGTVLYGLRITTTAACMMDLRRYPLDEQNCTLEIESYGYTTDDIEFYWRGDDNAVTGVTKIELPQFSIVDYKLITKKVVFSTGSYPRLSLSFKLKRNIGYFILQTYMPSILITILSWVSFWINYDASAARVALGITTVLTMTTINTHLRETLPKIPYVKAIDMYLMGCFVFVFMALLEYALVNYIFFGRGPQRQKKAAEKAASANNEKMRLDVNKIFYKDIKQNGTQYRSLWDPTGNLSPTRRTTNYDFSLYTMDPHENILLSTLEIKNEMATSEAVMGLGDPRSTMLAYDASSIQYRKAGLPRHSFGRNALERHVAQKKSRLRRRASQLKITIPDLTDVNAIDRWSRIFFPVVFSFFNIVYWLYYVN
# T1 sequence (P18507 whole entry): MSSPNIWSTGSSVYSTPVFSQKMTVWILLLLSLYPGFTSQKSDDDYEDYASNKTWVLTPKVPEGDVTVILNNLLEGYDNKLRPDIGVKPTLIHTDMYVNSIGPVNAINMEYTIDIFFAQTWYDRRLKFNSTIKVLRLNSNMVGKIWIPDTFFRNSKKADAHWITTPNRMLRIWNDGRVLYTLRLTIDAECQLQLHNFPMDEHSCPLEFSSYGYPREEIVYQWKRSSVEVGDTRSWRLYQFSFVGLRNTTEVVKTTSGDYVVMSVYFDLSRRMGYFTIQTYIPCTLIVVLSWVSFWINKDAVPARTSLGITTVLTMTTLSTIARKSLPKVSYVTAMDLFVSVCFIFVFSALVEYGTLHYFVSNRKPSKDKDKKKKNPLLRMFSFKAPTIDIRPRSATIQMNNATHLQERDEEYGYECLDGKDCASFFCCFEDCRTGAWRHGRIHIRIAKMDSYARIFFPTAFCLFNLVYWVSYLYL
# T1 sequence (P47869 whole entry): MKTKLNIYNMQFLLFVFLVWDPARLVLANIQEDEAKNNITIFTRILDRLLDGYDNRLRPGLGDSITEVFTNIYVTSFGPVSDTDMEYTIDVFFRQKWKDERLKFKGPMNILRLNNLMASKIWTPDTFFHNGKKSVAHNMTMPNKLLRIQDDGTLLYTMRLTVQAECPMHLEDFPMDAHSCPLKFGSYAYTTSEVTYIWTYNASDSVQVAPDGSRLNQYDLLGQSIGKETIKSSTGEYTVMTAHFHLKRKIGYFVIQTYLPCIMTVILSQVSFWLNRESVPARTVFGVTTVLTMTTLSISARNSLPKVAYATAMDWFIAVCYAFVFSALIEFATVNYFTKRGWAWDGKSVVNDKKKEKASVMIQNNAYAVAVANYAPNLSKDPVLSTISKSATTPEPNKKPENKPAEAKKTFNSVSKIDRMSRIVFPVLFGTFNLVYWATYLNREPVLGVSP
# Summary of the method: (§1)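 Human α2β2γ2L cDNAs, 1.5 ng total in 30 nL at a 1:1:1 ratio, injected into the animal pole of oocytes. Oocytes held at 15 °C in supplemented modified Barth's solution, pH 7.5. Readout was % potentiation of Cl- current from concentration-response curves.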
# [2] = biological target: GABA A receptor alpha-2/beta-2/gamma-2 (Homo sapiens) (UniProt P47870+P18507+P47869); assay: Maximal efficacy for GABA-evoked chloride currents mediated by human Gamma-aminobutyric acid GABA-A receptor alpha2-beta2-gamma2L expressed in Xenopus oocytes; type: cell-based; settings: Oocyte
# Summary of the method: as §1, with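 “7.5. Compounds were applied for 60 s together with GABA at EC10 (10% of the 10 mM GABA maximum), final DMSO ≤0.1%.” for “7.5.”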
# [3] = Effective concentration required for reversible loss of righting reflex in Xenopus laevis tadpoles; type: functional, Tadpole
SMILES,pEC50 [1],Maximal efficacy [2],pEC50 [3]
CCCOC(=O)c1cn(-c2ccc(Cl)cc2Cl)c(-c2ccc(Br)cc2)n1,5.77,537%,
CCOC(=O)c1cn(-c2ccccc2)c(-c2ccc(C)cc2)n1,5.39,625%,
CCOC(=O)c1cn(-c2ccccc2)c(-c2ccccc2)n1,5.19,638%,
CCOC(=O)c1cn(-c2cccc(Cl)c2)c(-c2ccccc2)n1,5.52,350%,
COC(=O)c1cn(-c2ccc(Cl)cc2Cl)c(-c2ccc(Br)cc2)n1,5.47,258%,
CCOC(=O)c1cn(-c2ccc(Cl)cc2Cl)c(-c2ccc(C)cc2)n1,6.00,568%,
CN1CCN(C(=O)c2cn(-c3ccc(Cl)cc3Cl)c(-c3ccc(Cl)cc3)n2)CC1,5.89,58.2%,
CCOC(=O)c1cn(-c2ccc(Cl)cc2Cl)c(-c2ccc(Br)cc2)n1,6.72,388%,
CCOC(=O)c1cn(-c2ccc(Cl)cc2Cl)c(-c2ccc(NC(C)=O)cc2)n1,4.72,209%,
CCOC(=O)c1cn(-c2ccccc2)c(-c2ccc(Cl)cc2)n1,5.38,458%,
CC(=O)[C@H]1CC[C@H]2[C@@H]3CC[C@H]4C[C@H](O)CC[C@]4(C)[C@H]3C(=O)C[C@]12C,,322%,
CCOC(=O)c1cn(-c2ccc(Cl)c(Cl)c2)c(-c2ccc(Cl)cc2)n1,5.64,521%,
CCOC(=O)c1cn(-c2ccc(Cl)cc2Cl)c(-c2ccc(N)cc2)n1,5.37,406%,
O=C(O)c1cn(-c2ccc(Cl)cc2Cl)c(-c2ccc(Cl)cc2)n1,5.06,256%,
CCCC(C)C1(CC)C(=O)NC(=O)NC1=O (stereo unspecified) [PENTOBARBITAL],4.30,214%,
CCOC(=O)c1cncn1[C@H](C)c1ccccc1 [ETOMIDATE],,501%,5.64
Cc1cn(-c2ccccc2)c(-c2ccccc2)n1,,-25%,
CCOC(=O)c1cn(-c2ccc(Cl)cc2Cl)c(-c2ccc([N+](=O)[O-])cc2)n1,5.62,413%,
CCOC(=O)c1cn(-c2ccc(Cl)cc2Cl)c(-c2ccc(Cl)cc2)n1,6.22,390%,5.92
CCN(CC)C(=O)c1cn(-c2ccc(Cl)cc2Cl)c(-c2ccc(Cl)cc2)n1,5.36,32.4%,
CCOC(=O)c1cn(-c2ccccc2)c(-c2ccc(OC)cc2)n1,5.04,369%,
CCOC(=O)c1cn(-c2ccc(Cl)cc2Cl)c(-c2ccc(OC)cc2)n1,5.72,362%,
CCOC(=O)c1cn(-c2ccc(Cl)cc2)c(-c2ccc(Cl)cc2)n1,5.82,302%,
CCOC(=O)c1cn(-c2ccc(F)cc2)c(-c2ccc(F)cc2)n1,5.51,569%,
O=C(OCCN1CCCCC1)c1cn(-c2ccc(Cl)cc2Cl)c(-c2ccc(Br)cc2)n1,,-14%,
CCOC(=O)c1cn(-c2ccc(Cl)cc2Cl)c(-c2ccccc2)n1,5.74,508%,
CC(C)c1cccc(C(C)C)c1O [PROPOFOL],4.95,461%,5.72
c1ccc(-c2nccn2-c2ccccc2)cc1,,-5.3%,
CCOC(=O)c1cn(-c2ccc(Cl)cc2Cl)c(-c2ccc(I)cc2)n1,6.35,180%,
